Assay results reported in article PMC5551398 (Biochemistry, 2017).
Each block holds one molecule with its values, some of them ahead of it. Bridge positions count the residues as written; N and C are the ends. Primed or numbered codes have the meaning given here. Ends that are not written are not given here. Peptide text beside a SMILES is read from it. * marks the point of attachment. FITC = O=C1OC2(c3ccc(O)cc3Oc3cc(O)ccc32)c2ccc(NC(=S)*)cc21; Biotin = O=C1N[C@H]2[C@H](CS[C@H]2CCCCC(=O)*)N1; FITC′ = fluorescein isothiocyanate label; Ahx = NCCCCCC(=O)O

Experiments:
MBP-CTR ECD = molecular target: T1, MBP-CTR ECD (Homo sapiens, UniProt P30988); experiment: Competition AlphaLISA peptide-binding assay
T1 sequence (P30988 36-151): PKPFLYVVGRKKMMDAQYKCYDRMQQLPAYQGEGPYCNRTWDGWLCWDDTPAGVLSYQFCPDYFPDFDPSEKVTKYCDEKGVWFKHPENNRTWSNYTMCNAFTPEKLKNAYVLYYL
Summary of the method: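 Binding by AlphaLISA competition. MBP-CTR ECD from transfected HEK293T cells (150 nM) was mixed with 150 nM biotinylated sCT and competitor peptide. Luminescence read at 680/615 nm. Three independent experiments, duplicate samples.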

[1] = molecular target: T2, MBP-CTR ECD (hCTR.36-151) (Homo sapiens, UniProt P30988); experiment: FP saturation peptide-binding assay, MBP-CTR ECD WT
T2 sequence (P30988 36-151): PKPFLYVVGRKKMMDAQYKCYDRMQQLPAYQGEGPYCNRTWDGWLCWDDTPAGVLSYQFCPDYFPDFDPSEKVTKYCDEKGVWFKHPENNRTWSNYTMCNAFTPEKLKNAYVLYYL
Summary of the method: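 MBP-CTR ECD was produced in HEK293S GnTI− cells and left untreated, digested with Endo H (4 µl of 500 U/µl, GlycoBuffer 3, 22°C, 30 min), or given heat-inactivated Endo H (75°C, 10 min). Digests were serially diluted (top 3 µM) and titrated against 10 nM FITC-AC413(6-25) Y25P, 1 h, dark, room temperature, HEPES pH 7.4 buffer. Anisotropy corrected for intensity quenching. Duplicate samples.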

[2] = molecular target: T3, MBP-free H6-CTR ECD (residues 32-140) (human, UniProt P30988-2 32-140); experiment: ITC
T3 sequence (looked up): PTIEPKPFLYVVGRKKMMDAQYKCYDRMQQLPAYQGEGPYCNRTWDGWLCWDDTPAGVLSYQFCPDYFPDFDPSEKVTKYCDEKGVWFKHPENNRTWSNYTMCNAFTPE

[3] = molecular target: T4, MBP-hCTR.36-151-H6 produced in HEK293S GnTI- cells (human, UniProt P30988-2 36-151, core N-glycans (Man5GlcNAc2) at N73, N125, N130); experiment: fluorescence polarisation
T4 sequence (looked up): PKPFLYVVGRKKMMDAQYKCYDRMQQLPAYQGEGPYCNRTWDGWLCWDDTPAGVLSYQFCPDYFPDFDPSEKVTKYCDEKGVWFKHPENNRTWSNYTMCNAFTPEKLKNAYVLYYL

[4] = molecular target: T5, MBP-CTR ECD-H6 produced in E. coli (human, UniProt P30988-2 36-151); experiment: fluorescence polarisation
T5 sequence (looked up): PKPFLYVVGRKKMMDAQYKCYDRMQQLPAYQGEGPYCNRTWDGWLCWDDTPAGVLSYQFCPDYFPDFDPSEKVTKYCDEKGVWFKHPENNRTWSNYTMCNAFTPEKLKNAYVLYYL

[5] = molecular target: T6, MBP-hCTR.36-151-H6 produced in HEK293T cells (human, UniProt P30988-2 36-151, complex N-glycans at N73, N125, N130); experiment: fluorescence polarisation
T6 sequence (looked up): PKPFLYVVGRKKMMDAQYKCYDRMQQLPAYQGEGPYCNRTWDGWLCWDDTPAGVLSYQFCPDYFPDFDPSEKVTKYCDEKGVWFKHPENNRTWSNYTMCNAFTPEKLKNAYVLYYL

[6] = molecular target: T6, MBP-hCTR.36-151-H6 produced in HEK293T …; experiment: AlphaScreen or HTRF
[7] = molecular target: T6, MBP-hCTR.36-151-H6 produced in HEK293T …; experiment: fluorescence polarisation; remark: listed apart in the source
[8] = molecular target: T6, MBP-hCTR.36-151-H6 produced in HEK293T …; experiment: AlphaScreen or HTRF; remark: listed apart in the source
[9] = molecular target: T6, MBP-hCTR.36-151-H6 produced in HEK293T …; experiment: fluorescence polarisation; remark: listed apart in the source
[10] = molecular target: T7, MBP-RAMP2-(GS)5-CTR ECD-H6 produced in E. coli (human, UniProt O60895 55-140; P30988-2 36-151); experiment: fluorescence polarisation
T7 chain: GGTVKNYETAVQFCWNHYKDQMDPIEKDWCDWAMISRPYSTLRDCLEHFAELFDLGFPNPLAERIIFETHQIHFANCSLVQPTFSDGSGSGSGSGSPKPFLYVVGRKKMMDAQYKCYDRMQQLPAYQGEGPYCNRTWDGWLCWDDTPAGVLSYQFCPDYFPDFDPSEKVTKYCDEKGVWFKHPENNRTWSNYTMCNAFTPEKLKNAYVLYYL

[11] = molecular target: T6, MBP-hCTR.36-151-H6 produced in HEK293T …; experiment: fluorescence polarisation; remark: listed apart in the source

Kd [2]: 16000 nM
dH [2]: -24.2 kcal/mol
stoichiometry N [2]: 1.17
Ki [3]: ~3000 nM
Ki [4]: ~25000 nM
Ki [5]: ~3000 nM
Molecule: VLGKLSQELHKLQTYPRTNTGSGTP-NH2 [sCT(8-32)]

binding result [6]: binds
B1: Biotin-sCT C1A/C7A (peptide)
peptide: Biotin-ASNLSTAVLGKLSQELHKLQTYPRTNTGSGTP-NH2
SMILES: CC(C)C[C@H](NC(=O)[C@H](CCCCN)NC(=O)CNC(=O)[C@H](CC(C)C)NC(=O)[C@@H](NC(=O)[C@H](C)NC(=O)[C@@H](NC(=O)[C@H](CO)NC(=O)[C@H](CC(C)C)NC(=O)[C@H](CC(N)=O)NC(=O)[C@H](CO)NC(=O)[C@H](C)NC(=O)CCCC[C@@H]1SC[C@@H]2NC(=O)N[C@@H]21)[C@@H](C)O)C(C)C)C(=O)N[C@@H](CO)C(=O)N[C@@H](CCC(N)=O)C(=O)N[C@@H](CCC(=O)O)C(=O)N[C@@H](CC(C)C)C(=O)N[C@@H](Cc1c[nH]cn1)C(=O)N[C@@H](CCCCN)C(=O)N[C@@H](CC(C)C)C(=O)N[C@@H](CCC(N)=O)C(=O)N[C@H](C(=O)N[C@@H](Cc1ccc(O)cc1)C(=O)N1CCC[C@H]1C(=O)N[C@@H](CCCNC(=N)N)C(=O)N[C@H](C(=O)N[C@@H](CC(N)=O)C(=O)N[C@H](C(=O)NCC(=O)N[C@@H](CO)C(=O)NCC(=O)N[C@H](C(=O)N1CCC[C@H]1C(N)=O)[C@@H](C)O)[C@@H](C)O)[C@@H](C)O)[C@@H](C)O

Kd [10]: 4570 nM
Molecule: {FITC-Ahx}-ANFLVRLQTYPRTNVGANTY-NH2 [FITC-Ahx-AC413(6-25)]

Kd [2]: 35000 nM
Molecule: CSNLSTCVLGKLSQELHKLQTYPRTNTGSGTP-NH2 (disulfide 1-7) [sCT(1-32)]

Second part, the molecule before the results:

Molecule: CC(C)C[C@H](NC(=O)[C@H](CCCNC(=N)N)NC(=O)[C@@H](NC(=O)[C@H](CC(C)C)NC(=O)[C@H](Cc1ccccc1)NC(=O)[C@H](CC(N)=O)NC(=O)[C@H](C)NC(=O)CCCCCNC(=S)Nc1ccc2c(c1)C(=O)OC21c2ccc(O)cc2Oc2cc(O)ccc21)C(C)C)C(=O)N[C@@H](CCC(N)=O)C(=O)N[C@H](C(=O)N[C@@H](Cc1ccc(O)cc1)C(=O)N1CCC[C@H]1C(=O)N[C@@H](CCCNC(=N)N)C(=O)N[C@H](C(=O)N[C@@H](CC(N)=O)C(=O)N[C@H](C(=O)NCC(=O)N[C@@H](C)C(=O)N[C@@H](CC(N)=O)C(=O)N[C@H](C(=O)N1CCC[C@H]1C(N)=O)[C@@H](C)O)C(C)C)[C@@H](C)O)[C@@H](C)O [FITC-AC413(6-25) Y25P] ({FITC-Ahx}-ANFLVRLQTYPRTNVGANTP-NH2)
IC50 (MBP-CTR ECD): 47.9 nM
Kd [1]: 115 nM

Molecule: ANFLVRLQTYPRTNVGANTP-NH2 [AC413(6-25) Y25P, reference compound]
IC50 (MBP-CTR ECD): 708 nM

Molecule: {FITC′-Ahx}-ANFLVRLQTYPRTNVGANTP-NH2 [FITC-Ahx (aminohexanoic acid)-AC413(6-25) Y25P]
pKD [7]: 6.94
pIC50 [8]: 7.32
IC50 [6]: 47.9 nM
Kd [9]: 115 nM

Molecule: ANFLVRLQTYPRTNVGANTP-NH2 [AC413(6-25) Y25P]
pKI [11]: 6.2
pIC50 [8]: 6.15
Ki [5]: 631 nM
